Broadly, the inhibition is the percentage by which the read-out fell short of the control.

In PubChem BioAssay AID463209 (The Scripps Research Institute Molecular Screening Center, 2010) one finds inhibition data, which are given here for 13 compounds.

Calls of active or inactive are those of the source.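 The calls were made as follows: active = parasite growth inhibition of at least 50% in red blood cells; inactive = the rest.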

This experiment concerns P. falciparum 3D7 in RBCs, 3H-hypoxanthine incorporation, 48 h. Briefly: blood-stage malaria parasite growth inhibition – cell-based, radiolabel readout, RBCs, P. falciparum M1AAP inhibitor project, late-stage follow-up (AID 463209). The conditions noted are these: at 10 µM; stronger effect = higher value. In short, it runs like this:
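Dosing: 10 µM single dose / Material: P. falciparum 3D7-infected erythrocytes / Buffer or medium: hypoxanthine-free RPMI medium with 10% serum / Technique: 3H beta counting after harvest / Benchmarks: uninfected RBC background wells and DMSO-treated infected wells / Repeats: 6–9 replicates / Read-out: % growth inhibition versus vehicle control / Times: 48 h at 37 °C, low-oxygen gas mix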
For the compound `O=C(NCCC1=CCCCC1)C1CCN(S(=O)(=O)c2ccc(Br)s2)CC1`, the inhibition is 0% (inactive).
As for `O=C(O)CCC(=O)N1N=C(c2c(-c3ccccc3)c3cc(Cl)ccc3[nH]c2=O)CC1c1ccco1` (stereo not drawn), the figure is 0% (inactive).
As for `O=C1N=c2ccccc2=C1c1sc(=S)n(NC(=O)c2cccc(O)c2)c1O`, the figure is 0% (inactive); as for `O=C(Nn1c(C2CCC2)nc2ccccc2c1=O)c1cccs1`, 8% (inactive); as for `O=C(NCc1ccco1)C1CCCN(S(=O)(=O)c2cccc3nonc23)C1` (stereo not drawn), 0% (inactive).
To `O=C(O)CCC(=O)N1N=C(c2c(-c3ccccc3)c3cc(Cl)ccc3[nH]c2=O)CC1c1cccs1` (stereo not drawn) belongs 0% (inactive); to `CC(=O)N1N=C(c2c(O)n(C)c(=O)n(C)c2=O)CC1c1ccccc1` (stereo not drawn), 2% (inactive).
On to `COc1ccc(OC)c(/C=C2\SC(=S)N(C(C(=O)O)c3ccccc3)C2=O)c1` (stereo not drawn), for which the inhibition was 3% (inactive).
To `COc1ccccc1-c1nc2ccccc2c(=O)n1NC(=O)c1cccs1` belongs 4% (inactive); to `O=C(NCc1cccc(F)c1)C1CCN(S(=O)(=O)Cc2ccccc2)CC1`, 15% (inactive); to `O=C1N=c2ccccc2=C1c1sc(=S)n(NC(=O)c2ccccc2)c1O`, 6% (inactive).
As for `COc1ccc(C2CC(c3c(-c4ccccc4)c4cc(Cl)ccc4[nH]c3=O)=NN2C(=O)CCC(=O)O)cc1` (stereo not drawn), the figure is 0% (inactive); as for `O=C1/C(=C/c2cccs2)SC(=S)N1NS(=O)(=O)c1ccccc1`, 1% (inactive).
